Columns and labels:
TT cells = assay: Apoptosis assay; format: cell-based, human; conditions: 24-hour incubation
Outline: (§1)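 Cells kept in F-12K or RPMI with 10% (vol/vol) FBS at 37°C in humidified 5% CO2. They were split into 10-cm dishes and, 24 hours later, exposed to a range of test compound concentrations for 24 hours. Lysates were prepared in RIPA buffer. Cleaved caspase-3 and cleaved PARP were detected by standard Western blotting.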

LC-2/ad cells = assay: Apoptosis assay; format: cell-based, human; conditions: 24-hour incubation
Outline: as §1

HUVEC cells = conditions: at 1 μmol/L; cited from earlier work
[1] = tested on: phospho-RET, phospho-PLCγ, phospho-ERK, phospho-MEK in LC-2/ad cells; assay: Western blot of RET pathway phosphorylation; format: cell-based, human; conditions: 50 nmol/L to 5 μmol/L, 2 hours
[2] = tested on: LC-2/ad cells (CCDC6-RET); assay: Cell viability assay; format: cell-based; conditions: Homo sapiens, 72 h, read-out: IC50 (cell viability)
TT cells (RET C634W) = assay: Cell viability assay; format: cell-based; conditions: Homo sapiens, 96 h, read-out: IC50 (cell viability)
[3] = tested on: RET-rearranged lung cancers; conditions: cited from earlier work

Row | Structure (SMILES) | apoptosis (cleaved caspase-3 and cleaved PARP) (TT cells) | apoptosis (cleaved caspase-3 and cleaved PARP) (LC-2/ad cells) | growth inhibitory activity toward HUVEC cells (HUVEC cells) | ERK and MEK phosphorylation [1] | IC50 [2] | IC50 (TT cells (RET C634W)) | patients requiring a dose reduction due to drug-related toxicities ([3]; phase II study) | overall response rate ([3]; phase II trial)
1 | COc1cc2ncnc(Oc3cccc(NC(=O)Nc4cc(C(C)(C)C(F)(F)F)on4)c3)c2cc1OC.Cl [RXDX-105, 1-(3-(6,7-dimethoxyquinazolin-4-yloxy)phenyl)-3-(5-(1,1,1-trifluoro-2-methylpropan-2-yl)isoxazol-3-yl)urea hydrochloride] | no cleavage of caspase-3 and PARP | induced apoptosis | no growth inhibitory activity | – | – | – | – | –
2 | CCc1cc2c(cc1N1CCC(N3CCOCC3)CC1)C(C)(C)c1[nH]c3cc(C#N)ccc3c1C2=O [alectinib] | no cleavage of caspase-3 and PARP was seen in the TT cells, except for the higher doses of alectinib | induced apoptosis | – | neither RXDX-105 nor alectinib treatment showed detectable change | 204 nM | 90 nM | – | –
3 | COc1cc2nccc(Oc3ccc(NC(=O)C4(C(=O)Nc5ccc(F)cc5)CC4)cc3)c2cc1OC [cabozantinib] | no cleavage of caspase-3 and PARP | induced apoptosis | – | able to decrease phospho-ERK and phospho-MEK at as low as 50 nmol/L | 98 nM | 77 nM | approximately two thirds | 28%
